Screens from PubChem.
UCH37 DUB inh: inhibitors of human UCH37 deubiquitinase, primary screen, biochemical, Ub-AMC cleavage, fluorescence; purified proteasome/UCH37; inhibition, % (test concentration not listed); hit rate 0.33% among 330,000;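 active means mean inhibition over replicate wells above about 20%, limit read from the data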;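 further: 0% = compound-free wells with enzyme and 100% = wells lacking proteasome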
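Test system – human UCH37 enzyme supplied as purified proteasome complex · Incubation – 30 min preincubation with enzyme, 25 min cleavage at room temperature · Detection – AMC fluorescence from Ub-AMC cleavage, excitation 355 nm, emission 460 nm · Benchmarks – no-proteasome wells (full inhibition) and compound-free wells (no inhibition)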
SENP7 inh: SENP7 protease inhibitors, primary screen, biochemical, luminescence, uHTS; recombinant SENP7, Z-RLRGG-aminoluciferin luminescence, 40 min; inhibition, % at 5 µM; hit rate 1.5% among 330,000; Sentrin-specific protease 7 (Homo sapiens), Q9BQF6; AID 434973, 2010;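 active means inhibition above about 50% at the single test dose, limit read from the data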;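 further: plate controls were DMSO with enzyme for no effect and no enzyme buffer wells for full effect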
SENP8 block-1: human SENP8 protease inhibitors, primary screen, biochemical, fluorescence, Nedd8 protein substrate, uHTS; Sentrin-specific protease 8 (Homo sapiens), Q96LD8; recombinant SENP8; inhibition, % at 20 µM; hit rate 0.64% among 360,000; AID 602440, 2012; in the data active means inhibition mostly above about 40%, no sharp cut-off; inactive means mostly below about 27%
SENP6 block: SENP6 protease inhibitors, primary screen, biochemical, luminescence, uHTS | hit rate 1.8% among 330,000 | inhibition, % at 10 µM | Sentrin-specific protease 6 (Homo sapiens), Q9GZR1 | AID 2599, 2010 | Recombinant SENP6 catalytic domain, aminoluciferin luminescence;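 active means inhibition above about 50% at the single tested dose, limit read from the data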;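 further: plate controls were DMSO wells with enzyme for no effect and DMSO wells lacking enzyme for full effect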
Target sequence (Q9GZR1 628-1112 limits assumed): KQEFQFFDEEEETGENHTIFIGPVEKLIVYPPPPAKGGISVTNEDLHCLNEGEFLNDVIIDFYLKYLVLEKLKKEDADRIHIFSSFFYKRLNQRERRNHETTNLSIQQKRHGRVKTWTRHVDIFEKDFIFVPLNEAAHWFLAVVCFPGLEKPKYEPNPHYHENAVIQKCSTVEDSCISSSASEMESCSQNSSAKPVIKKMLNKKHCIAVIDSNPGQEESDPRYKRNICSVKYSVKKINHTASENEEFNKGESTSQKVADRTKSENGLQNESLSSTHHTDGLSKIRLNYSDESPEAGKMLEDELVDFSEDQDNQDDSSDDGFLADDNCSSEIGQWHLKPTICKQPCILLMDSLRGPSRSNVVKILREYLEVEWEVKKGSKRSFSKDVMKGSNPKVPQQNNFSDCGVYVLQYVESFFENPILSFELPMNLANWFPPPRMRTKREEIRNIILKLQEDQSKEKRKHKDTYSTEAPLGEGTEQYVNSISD
SENP8 block-2: SENP8 protease inhibitors, primary screen, biochemical, luminescence; Sentrin-specific protease 8 (Homo sapiens), Q96LD8; purified SENP8, Z-RLRGG-aminoluciferin cleavage; AID 2540, 2010; inhibition, % at 10 µM; hit rate 1.2% among 330,000; in the data active means inhibition above about 50%
SENP1 FRET inh: human SENP1 catalytic domain inhibitors, primary screen, biochemical, FRET, uHTS. Sentrin-specific protease 1 (Homo sapiens), Q9P0U3. recombinant SENP1 catalytic domain, CyPet-SUMO1-YPet FRET cleavage. inhibition, % at 10 µM. hit rate 0.21% among 360,000;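 active means inhibition at least 30% at 10 µM, raw YFP signal under a set limit, fluorescence ratio 0.5 to 1.5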;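 further: 0% = enzyme with DMSO and 100% = no enzyme wells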
Target sequence (Q9P0U3 419-644 limits assumed): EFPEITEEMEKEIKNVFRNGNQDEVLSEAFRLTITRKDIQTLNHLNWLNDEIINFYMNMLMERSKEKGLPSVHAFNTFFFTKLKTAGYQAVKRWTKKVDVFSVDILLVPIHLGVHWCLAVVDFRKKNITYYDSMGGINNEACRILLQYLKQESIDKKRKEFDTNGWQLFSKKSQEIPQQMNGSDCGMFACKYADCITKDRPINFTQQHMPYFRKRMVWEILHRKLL
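material = recombinant human SENP1 catalytic domain, His6-tagged | quantity = 20 pM enzyme | reagent = 25 nM SUMO1 FRET substrate | compound dosing = 10 µM single point, 0.5% DMSO | timing = 50 min enzyme reaction, room temperature, light-protected | detection = FRET, CFP and YFP emission | control set = no-enzyme low, enzyme-DMSO high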
SENP8 inh conf: human SENP8 protease inhibitors, confirmation, biochemical, Nedd8 protein substrate, single concentration; AID 624319, 2012; shares compounds with SENP8 block-1; inhibition, % at 25 µM; hit rate 15% among 1,400; purified SENP8, Nedd8-AMC/pro-Nedd8 cleavage fluorescence, 30 min; in the data active means inhibition mostly above about 39%, no sharp cut-off; inactive means mostly below about 34%
An asterisk follows results filed as active; . = no result shown. In the library only some 2.6% were active in any assay of this set; here they are far more common.

SMILES	UCH37 DUB inh	SENP7 inh	SENP8 block-1	SENP6 block	SENP8 block-2	SENP1 FRET inh	SENP8 inh conf
O=C(O)c1ccccc1Nc1ccccc1	0.2	-9.7	-2.1	-10.1	-1.1	-0.4	.
CN(C)c1ccc(NC(=O)CN2CCC(N3CCCCC3)CC2)cc1	1.8	1.2	41.6*	-2.0	3.8	1.2	-12.4
Cn1cc(C=NNC(=O)COc2ccccc2[N+](=O)[O-])c2ccccc21	-0.8	.	.	.	.	.	.
O=C(CNC(=O)c1ccccc1C(F)(F)F)NN=Cc1cccs1	2.2	.	.	.	.	.	.
CC(=O)OCCCNc1cc(Sc2nc3ccccc3s2)c2nonc2c1[N+](=O)[O-]	.	80.7*	59.5*	83.8*	91.7*	-13.5	35.4
COc1ccccc1CNC(=O)[C@H](C)NC(=O)C1CCN(C(=O)[C@@H]2CCCN2C(=O)OC(C)(C)C)CC1	2.3	-0.6	44.9*	0.8	8.2	-1.0	14.4
C=CCn1ccc(=NC=C(C#N)C#N)c2ccccc21	.	6.7	45.0*	4.2	1.4	-37.6	20.9
COc1cc(/C=C(\C#N)c2nc3ccc(C)cc3[nH]2)c([N+](=O)[O-])cc1OC	10.3	4.4	-28.0	-13.5	-9.0	7.3	.
CC(C)(C)Nc1nc(N2CCCC2)nc(N2CCCC2)n1	-1.3	6.9	43.6*	-2.6	-1.4	0.1	15.5
Cc1ccc(CN=Cc2[nH]c3ccc(Br)c(Cl)c3c2O)cc1	7.1	1.1	44.5*	22.6	1.2	-34.0	40.4
COc1ccc(NCc2nnc(SCC(=O)N3CCCc4ccccc43)n2C)cc1	3.0	-11.4	60.1*	10.6	-5.1	1.0	16.8
CN(C)C1(CN=Cc2cc(Cl)cc([N+](=O)[O-])c2O)CCCCC1	7.3	3.3	40.3*	24.5	1.1	5.3	24.2
COC(=O)c1cc(/C=C/c2ccccc2)on1	-1.7	-0.6	-23.8	27.2	-10.5	-0.1	.
CC(C)C[C@H](NC(=O)N1c2ccccc2NC(=O)[C@@H]1C(C)C)C(=O)N1CCC[C@@H]1C(=O)O	4.0	-16.2	55.7*	-21.1	-20.3	2.4	8.1
Cc1cc(=O)oc2cc(OCC(=O)NN=Cc3ccccc3O)ccc12	-6.3	.	.	.	.	.	.
COc1ccc(NC(=O)c2c(Nc3ccccc3)sc(C(=O)c3ccc(F)cc3)c2N)cc1	-126.3	-1.8	19.4	2.9	2.0	5.4	.
O=C(NNC(=O)c1cc2ccccc2o1)c1ccc(F)cc1	0.4	5.5	-58.1	7.6	-1.3	1.7	.
CC(=O)NN1C(=O)c2ccc3c4c(ccc(c24)C1=O)C(=O)N(NC(C)=O)C3=O	14.2	19.7	35.0*	28.1	11.0	0.9	54.4*
O=C(Nc1ccc(Cl)cc1)c1ccc(CN2CCc3ccccc3C2)cc1	6.6	11.1	47.2*	14.4	-1.7	-1.9	25.0
CCOC(=O)C(=NO)C(C)=NNC(=O)C(=O)Nc1cc(Cl)ccc1Cl	4.3	.	.	.	.	.	.
CCc1nc2ccccc2c(C(=O)OCCN2C(=O)c3ccccc3C2=O)c1C	5.2	3.1	42.3*	1.2	5.4	1.3	32.4
COc1ccc(C=NNC(=O)c2ccc(CSc3nncn3C)cc2)cc1OC	3.1	.	.	.	.	.	.
CCNC(=O)C(=O)NN=Cc1cc([N+](=O)[O-])ccc1O	5.1	.	.	.	.	.	.
Cc1nnsc1S(=O)(=O)c1ccccc1	0.0	-0.4	15.7	-13.3	-7.0	0.9	.
O=C(Nc1ccccc1F)c1ccc(CNS(=O)(=O)c2cccc(C(F)(F)F)c2)cc1	2.7	3.7	47.5*	-2.4	3.8	1.7	6.6
SMILES	UCH37 DUB inh	SENP7 inh	SENP8 block-1	SENP6 block	SENP8 block-2	SENP1 FRET inh	SENP8 inh conf
CC(=NN1CCN(c2ccc(Cl)cc2)CC1)c1cccc([N+](=O)[O-])c1	3.4	.	.	.	.	.	.
C/C(=N\Nc1ccc(S(=O)(=O)Nc2ccccc2)cc1[N+](=O)[O-])c1ccc(N2CCOCC2)cc1	.	7.5	43.8*	0.5	8.4	1.2	14.7
O=C(CN(CCc1ccccc1)S(=O)(=O)c1ccc(Cl)cc1)NN=Cc1ccccc1C(=O)O	1.0	.	.	.	.	.	.
CC1=NN(c2ccc(C)cc2C)C(=O)C1C(c1ccccc1O)C1C(=O)N(c2ccc(C)cc2C)N=C1C (stereo not drawn)	7.8	26.9	58.2*	43.8	14.6	3.7	57.4*
CC(=O)OCCNc1cc(SCc2ccco2)c2nonc2c1[N+](=O)[O-]	10.7	.	76.5*	.	.	-9.5	9.9
CCN(CC)C(c1ccc(F)cc1)c1nnnn1CC1CCCO1 (stereo not drawn)	0.4	-0.2	45.3*	-0.8	6.9	2.0	-12.9
O=C(NCc1ccc2c(c1)OCO2)c1ccccn1	0.1	0.0	25.0	2.1	-10.8	1.9	.
CCN(CC)c1ncnc2c1cnn2Cc1ccc(Cl)cc1	2.5	4.6	41.1*	13.5	0.9	2.7	3.4
O=C(Nc1cccc(Oc2c(F)c(F)c(F)c(F)c2F)c1)N1C[C@@H]2C[C@@H](C1)c1cccc(=O)n1C2	2.6	-2.5	7.6	-22.3	-5.3	-2.1	.
C/C(C=NNc1nnc2c(n1)[nH]c1ccccc12)=C\c1ccco1	5.2	.	.	.	.	.	.
S=c1[nH]nc(-c2cc(-c3ccccc3)n[nH]2)n1N=C/C(Br)=C/c1ccccc1	2.8	.	.	.	.	.	.
O=[N+]([O-])c1c(Nc2ccc(O)cc2)cc(N2CCOCC2)c2nonc12	3.5	2.8	49.3*	-13.3	-3.1	-6.3	28.9
O=C(O)CCCCNS(=O)(=O)c1ccc(Cl)c(C(F)(F)F)c1	3.4	-1.3	42.5*	-5.4	-4.9	1.0	8.1
CC(=NNC(=O)C1(C)CC1(Br)Br)c1cccc(NC(=O)C2CCC2)c1 (stereo not drawn)	0.8	.	.	.	.	.	.
COc1ccc(OC)c(C(=O)NN=Cc2ccccn2)c1	5.2	.	.	.	.	.	.
Cc1ccc(NC(=O)C2=C(O)c3sccc3N(C)S2(=O)=O)cc1	14.2	9.4	17.3	-13.2	-13.0	-70.9	.
O=[N+]([O-])c1c(NCCCO)cc(SCc2ccco2)c2nonc12	13.6	13.6	41.5*	45.2	10.9	-9.6	29.5
COc1ccc(NC(=O)[C@@H](NC(=O)N2C[C@H]3C[C@@H](C2)c2cccc(=O)n2C3)C(C)C)cc1OC	-0.6	-3.8	45.1*	4.5	3.9	-0.5	10.1
Nc1c(Br)cc(Br)c2c1[nH]c(=O)c1ccccc12	.	.	73.4*	.	.	7.5	11.9
CCN(CC)S(=O)(=O)c1ccc(NN=C(C)c2ccncc2)c([N+](=O)[O-])c1	0.1	.	.	.	.	.	.
